From ChEMBL document CHEMBL4414579, “Natural Hydroxamate-Containing Siderophore Acremonpeptides A-D and an Aluminum Complex of Acremonpeptide D from the Marine-Derived Acremonium persicinum SCSIO 115” (J Nat Prod, 2019)
Active and inactive are the calls of the source. The rule behind the calls is not given here. Square brackets hold non-standard residues; d marks the D form. Peptide text beside a SMILES is read from it. Orn(N5-OH,N5-Ac) = CC(=O)N(O)CCC[C@H](N)C(=O)O

Columns and labels:
Format in all cases: functional, organism-based
Staphylococcus aureus [1] = assay: Antibacterial activity against Staphylococcus aureus ATCC 29213 up to 100 ug/ml by CLSI based method
Acinetobacter baumannii = assay: Antibacterial activity against Acinetobacter baumannii ATCC 19606 up to 100 ug/ml by CLSI based method; settings: ATCC 19606 = CIP 70.34 = JCM 6841
Escherichia coli [2] = assay: Antibacterial activity against drug-resistant Escherichia coli E11 up to 100 ug/ml by CLSI based method
Outline: (§1)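 Both strains were clinical isolates. They were screened within a panel of nine bacteria and two Candida albicans strains, at concentrations up to 100 μg/mL, by a previously reported method.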

Human alphaherpesvirus 1 [3] = assay: Inhibition of UL42 gene transcription in HSV-1 infected in African green monkey Vero cells at 10 uM by qRT-PCR analysis
Outline: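 Vero cells were infected with GFP-reporter HSV-1 at MOI 1.0, then exposed to compounds at 10 μM final or DMSO. Viral gene transcription was quantified by qRT-PCR, with ganciclovir as positive control and NTC as negative control.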

Staphylococcus aureus [4] = assay: Antibacterial activity against methicillin resistant Staphylococcus aureus shhs-A1 up to 100 ug/ml by CLSI based method; outline: as §1
Klebsiella pneumoniae = assay: Antibacterial activity against Klebsiella pneumoniae ATCC 13883 up to 100 ug/ml by CLSI based method
Human alphaherpesvirus 1 [5] = assay: Antiviral activity against HSV-1 infected in African green monkey Vero cells assessed as inhibition of GFP expression after 72 hrs by GFP-based fluorescence microscopic analysis; settings: Human alphaherpesvirus 1, Vero
Outline: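 Vero cells were infected at MOI 1.0 with recombinant HSV-1 carrying a GFP reporter. Cells were treated with compounds at 10 μM final or an equal amount of DMSO, with ganciclovir as positive control, and GFP was monitored by fluorescence microscopy. For EC50, infected cells were treated at several concentrations in triplicate, and viral load was measured by TCID50 at 72 h postinfection.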

Bacillus thuringiensis [6] = assay: Antibacterial activity against Bacillus thuringiensis BT01 up to 100 ug/ml by CLSI based method
Candida albicans [7] = assay: Antifungal activity against Candida albicans ATCC 96901
Outline: (§2)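 Tested against the yeast by a previously reported antimicrobial method, at concentrations up to 100 μg/mL.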

Candida albicans [8] = assay: Antifungal activity against Candida albicans CMCC(F) 98001; outline: as §2
Enterococcus faecalis = assay: Antibacterial activity against Enterococcus faecalis ATCC 29212 up to 100 ug/ml by CLSI based method
Bacillus thuringiensis [9] = assay: Antibacterial activity against Bacillus thuringiensis W102 up to 100 ug/ml by CLSI based method
Escherichia coli [10] = assay: Antibacterial activity against Escherichia coli ATCC 25922 up to 100 ug/ml by CLSI based method

Structure (SMILES)	Activity (Staphylococcus aureus [1])	Activity (Acinetobacter baumannii)	Activity (Escherichia coli [2])	inhibition (Human alphaherpesvirus 1 [3])	Activity (Staphylococcus aureus [4])	Activity (Klebsiella pneumoniae)	EC50 (Human alphaherpesvirus 1 [5])	Activity (Bacillus thuringiensis [6])	Activity (Candida albicans [7])	Activity (Candida albicans [8])	Activity (Enterococcus faecalis)	Activity (Bacillus thuringiensis [9])	Activity (Escherichia coli [10])
CC(=O)N(O)CCC[C@@H]1NC(=O)[C@H](CCCN(O)C(C)=O)NC(=O)[C@H](CCCN(O)C(C)=O)NC(=O)[C@H](Cc2ccccc2)NC(=O)[C@H](CC(C)C)NC(=O)[C@H](C)NC1=O (cyclo(ALF[Orn(N5-OH,N5-Ac)][Orn(N5-OH,N5-Ac)][Orn(N5-OH,N5-Ac)]))	inactive	inactive	inactive	Active	inactive	inactive	8.7 µM	inactive	inactive	inactive	inactive	inactive	inactive
CC(=O)N(O)CCC[C@@H]1NC(=O)[C@H](CCCN(O)C(C)=O)NC(=O)[C@H](CCCN(O)C(C)=O)NC(=O)[C@H](Cc2ccccc2)NC(=O)[C@H](CC(C)C)NC(=O)[C@H](CO)NC1=O (cyclo(F[Orn(N5-OH,N5-Ac)][Orn(N5-OH,N5-Ac)][Orn(N5-OH,N5-Ac)]SL))	inactive	inactive	inactive	Active	inactive	inactive	16 µM	inactive	inactive	inactive	inactive	inactive	inactive
Nc1nc2c(ncn2COC(CO)CO)c(=O)[nH]1 [GANCICLOVIR]	–	–	–	Active	–	–	0.025 µM	–	–	–	–	–	–
CC(=O)N(O)CCC[C@@H]1NC(=O)[C@H](CCCN(O)C(C)=O)NC(=O)[C@H](Cc2ccccc2)NC(=O)[C@H](CC(C)C)NC(=O)[C@H](Cc2c[nH]c3ccccc23)NC(=O)[C@H](CCCN(O)C(C)=O)NC1=O (cyclo(F[Orn(N5-OH,N5-Ac)][Orn(N5-OH,N5-Ac)][Orn(N5-OH,N5-Ac)]WL))	inactive	inactive	inactive	–	inactive	inactive	24 µM	inactive	inactive	inactive	inactive	inactive	inactive
CC(=O)N(O)CCC[C@@H]1NC(=O)[C@H](CCCN(O)C(C)=O)NC(=O)[C@H](Cc2ccccc2)NC(=O)[C@H](CC(C)C)NC(=O)[C@H](Cc2ccccc2)NC(=O)[C@H](CCCN(O)C(C)=O)NC1=O (cyclo(FLF[Orn(N5-OH,N5-Ac)][Orn(N5-OH,N5-Ac)][Orn(N5-OH,N5-Ac)]))	inactive	inactive	inactive	–	inactive	inactive	27 µM	inactive	inactive	inactive	inactive	inactive	inactive
